Data taken from the M2OR odorant receptor database.

How the values were obtained:
Conditions in all cases: stereoisomer not certain
UniProt Q8VGC6 = target: T1, UniProt Q8VGC6
T1 sequence (whole entry): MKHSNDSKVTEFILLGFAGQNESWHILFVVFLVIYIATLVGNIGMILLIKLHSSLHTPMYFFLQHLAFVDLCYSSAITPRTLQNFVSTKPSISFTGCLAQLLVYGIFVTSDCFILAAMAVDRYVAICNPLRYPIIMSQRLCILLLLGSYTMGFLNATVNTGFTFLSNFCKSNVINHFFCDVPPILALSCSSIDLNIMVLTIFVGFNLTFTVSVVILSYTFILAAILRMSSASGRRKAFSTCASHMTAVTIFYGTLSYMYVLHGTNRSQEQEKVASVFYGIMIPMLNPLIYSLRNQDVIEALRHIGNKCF
Summary of the method: (§1)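 Values were gathered from published papers (main text and supplementary material), with extra details requested from the original authors when needed, and checked for typos and inconsistencies. Each receptor–molecule pair is called responsive (active) if the original authors judged the measured signal statistically different from baseline, and non-responsive (inactive) otherwise. Assay methods varied by source, often transient mammalian cell-line luciferase assays. Recorded details include cell line, G-protein, co-transfected protein and tags.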

UniProt Q8VGJ3 = target: T2, UniProt Q8VGJ3
T2 sequence (whole entry): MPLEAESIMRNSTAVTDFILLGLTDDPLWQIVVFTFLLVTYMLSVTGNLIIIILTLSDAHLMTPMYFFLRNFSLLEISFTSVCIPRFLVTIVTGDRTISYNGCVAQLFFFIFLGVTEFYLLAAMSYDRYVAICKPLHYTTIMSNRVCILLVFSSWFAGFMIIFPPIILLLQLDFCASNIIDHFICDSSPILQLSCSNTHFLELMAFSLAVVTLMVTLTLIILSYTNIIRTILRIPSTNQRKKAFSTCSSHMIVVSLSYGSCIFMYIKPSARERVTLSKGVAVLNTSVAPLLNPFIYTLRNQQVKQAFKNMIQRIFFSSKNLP
Summary of the method: as §1

UniProt Q8VGL0 = target: T3, UniProt Q8VGL0
T3 sequence (whole entry): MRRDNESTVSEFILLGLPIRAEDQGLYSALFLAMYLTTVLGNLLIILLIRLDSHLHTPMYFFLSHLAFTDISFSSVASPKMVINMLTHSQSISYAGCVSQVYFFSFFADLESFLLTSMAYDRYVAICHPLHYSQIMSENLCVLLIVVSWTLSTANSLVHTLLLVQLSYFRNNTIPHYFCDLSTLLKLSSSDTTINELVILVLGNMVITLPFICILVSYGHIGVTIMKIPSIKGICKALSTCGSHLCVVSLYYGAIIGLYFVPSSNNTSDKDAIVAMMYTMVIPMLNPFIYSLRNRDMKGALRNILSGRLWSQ
Summary of the method: as §1

UniProt Q8VGU3 = target: T4, UniProt Q8VGU3
T4 sequence (whole entry): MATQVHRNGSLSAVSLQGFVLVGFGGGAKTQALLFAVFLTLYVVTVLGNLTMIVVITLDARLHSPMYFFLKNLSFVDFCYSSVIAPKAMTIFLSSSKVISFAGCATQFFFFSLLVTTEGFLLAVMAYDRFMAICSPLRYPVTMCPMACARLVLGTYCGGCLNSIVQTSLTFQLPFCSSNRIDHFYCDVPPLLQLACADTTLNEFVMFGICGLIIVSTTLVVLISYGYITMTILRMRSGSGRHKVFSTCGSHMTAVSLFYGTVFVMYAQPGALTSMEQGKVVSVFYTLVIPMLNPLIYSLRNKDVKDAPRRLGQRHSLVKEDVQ
Summary of the method: as §1

UniProt Q8VGV7 = target: T5, UniProt Q8VGV7
T5 sequence (whole entry): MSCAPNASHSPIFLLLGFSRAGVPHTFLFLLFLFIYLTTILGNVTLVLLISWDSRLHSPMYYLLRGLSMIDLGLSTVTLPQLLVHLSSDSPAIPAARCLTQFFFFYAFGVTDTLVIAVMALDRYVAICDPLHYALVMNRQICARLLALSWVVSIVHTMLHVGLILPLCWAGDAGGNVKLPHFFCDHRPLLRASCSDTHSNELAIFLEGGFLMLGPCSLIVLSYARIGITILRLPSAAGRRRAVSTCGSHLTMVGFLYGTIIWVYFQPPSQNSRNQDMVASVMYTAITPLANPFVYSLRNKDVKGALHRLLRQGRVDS
Summary of the method: as §1

UniProt Q8VGX3 = target: T6, UniProt Q8VGX3
T6 sequence (whole entry): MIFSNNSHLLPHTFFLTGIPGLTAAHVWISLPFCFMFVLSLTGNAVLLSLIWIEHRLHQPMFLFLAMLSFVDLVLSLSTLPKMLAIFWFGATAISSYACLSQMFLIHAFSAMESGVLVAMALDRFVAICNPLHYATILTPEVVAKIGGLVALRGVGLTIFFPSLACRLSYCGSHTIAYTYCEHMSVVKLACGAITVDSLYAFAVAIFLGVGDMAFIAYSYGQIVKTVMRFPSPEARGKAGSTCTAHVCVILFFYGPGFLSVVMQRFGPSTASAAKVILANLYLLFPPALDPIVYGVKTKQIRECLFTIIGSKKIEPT
Summary of the method: as §1

UniProt Q8VGX5 = target: T7, UniProt Q8VGX5
T7 sequence (whole entry): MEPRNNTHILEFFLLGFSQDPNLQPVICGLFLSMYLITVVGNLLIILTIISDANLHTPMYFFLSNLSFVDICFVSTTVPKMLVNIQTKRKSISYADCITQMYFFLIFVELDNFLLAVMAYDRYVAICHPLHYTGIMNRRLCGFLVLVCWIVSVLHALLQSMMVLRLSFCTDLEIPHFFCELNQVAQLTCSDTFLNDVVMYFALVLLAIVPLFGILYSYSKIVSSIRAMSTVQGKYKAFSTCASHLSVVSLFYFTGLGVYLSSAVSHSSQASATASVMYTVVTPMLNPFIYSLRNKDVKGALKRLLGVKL
Summary of the method: as §1

UniProt Q8VGW5 = target: T8, UniProt Q8VGW5
T8 sequence (whole entry): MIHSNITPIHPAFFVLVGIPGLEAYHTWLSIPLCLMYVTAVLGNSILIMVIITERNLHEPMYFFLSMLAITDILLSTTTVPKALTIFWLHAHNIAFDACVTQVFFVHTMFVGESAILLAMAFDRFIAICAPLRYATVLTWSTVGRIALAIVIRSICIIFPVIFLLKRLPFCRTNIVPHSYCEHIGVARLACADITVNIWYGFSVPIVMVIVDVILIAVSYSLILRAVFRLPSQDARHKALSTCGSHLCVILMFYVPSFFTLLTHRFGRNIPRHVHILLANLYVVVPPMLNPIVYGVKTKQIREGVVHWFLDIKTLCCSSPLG
Summary of the method: as §1

Compound	odorant receptor agonist call (UniProt Q8VGC6)	odorant receptor agonist call (UniProt Q8VGJ3)	odorant receptor agonist call (UniProt Q8VGL0)	odorant receptor agonist call (UniProt Q8VGU3)	odorant receptor agonist call (UniProt Q8VGV7)	odorant receptor agonist call (UniProt Q8VGX3)	odorant receptor agonist call (UniProt Q8VGX5)	odorant receptor agonist call (UniProt Q8VGW5)
CCCCCCCCCCOC(C)=O	inactive	inactive	inactive	inactive	inactive	inactive	inactive	
CC1CC=CCCCCCCCCCC(=O)C1 (stereo not given)	inactive	inactive	inactive	inactive	inactive	inactive	inactive	
CC=CC(=O)C1=C(C)CCCC1(C)C	inactive	inactive	inactive	inactive	inactive	inactive	active	
CSSCc1ccco1	inactive	inactive	inactive	inactive	inactive	inactive	inactive	
CC(=O)OCCc1ccccc1	inactive	inactive	inactive	inactive	active	inactive	inactive	
CCCCCCCCCCCO	inactive	inactive	inactive	inactive	inactive	inactive	inactive	
Cc1c(C)c(C)c(C=O)c(C)c1C	inactive	inactive	inactive	inactive	inactive	inactive	inactive	
CC=Cc1ccc(OC)cc1	inactive	inactive	inactive	inactive	inactive	inactive	inactive	
CC=C(C)C=O	inactive	inactive	inactive	inactive	inactive	inactive	inactive	
CC(C)CS	inactive	inactive	inactive	inactive	inactive	inactive	inactive	
CC(C)CCN	inactive	inactive	inactive	inactive	inactive	inactive	inactive	
CCSSCC	inactive	inactive	inactive	inactive	inactive	inactive	inactive	
CCc1ncc(C)nc1CC	inactive	inactive	inactive	inactive	inactive	inactive	inactive	
C=CC(=C)CCC=C(C)C	inactive	inactive	inactive	inactive	inactive	inactive	inactive	
OCCCCCCCCCO	inactive	inactive	inactive	inactive	inactive	inactive	inactive	
CCC=CCCCCC=O	inactive	inactive	inactive	inactive	inactive	inactive	inactive	
C=CC(=C)CCC=C(C)CCC=C(C)C	inactive	inactive	inactive	inactive	inactive	inactive	inactive	
CC(C)=CCCC(C)=CCOC(=O)C(C)C	inactive	inactive	inactive	inactive	inactive	inactive	active	
CCOC(=O)CC(C)C	inactive	inactive	inactive	inactive	inactive	inactive	inactive	
CCCCCCC(C)O (stereo not given)	inactive	inactive	inactive	inactive	inactive	inactive	inactive	
CCCCOC(=O)CCC	inactive							inactive
Cc1ccc(C(C)C)c(O)c1	inactive	inactive	inactive	inactive	inactive	active	inactive	
CCCCCOC(=O)CCC	inactive	inactive	inactive	inactive	inactive	inactive	inactive	
CCSCC	inactive	inactive	inactive	inactive	inactive	inactive	inactive	
O=C([O-])CCCCCCC(=O)[O-].[H+].[H+]	inactive	inactive	inactive	inactive	inactive	inactive	inactive	
CCN(CC)CC	inactive	inactive	inactive	inactive	inactive	inactive	inactive	
CCCCCCC(C=O)=Cc1ccccc1	inactive	inactive	inactive	inactive	inactive	inactive	inactive	
COC(OC)c1ccccc1	inactive	inactive	inactive	inactive	inactive	inactive	inactive	
COc1ccccc1	inactive	inactive	inactive	inactive	inactive	inactive	inactive	
Cc1ccc2c(c1)OCC(=O)CO2	inactive	inactive	inactive	inactive	inactive	inactive	inactive	
